pEC50: −log10 of the molar value.
How the values were obtained:
[1] = Similarity index (SI) value of the compound.; assay type: functional
Procedure, shortened: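 Computed by comparing atomic electrostatic multipoles at the atomic centres of the molecule pair. Molecule B is rotated and translated against the other by quasi-Newton minimization, using numerical first and second derivatives, with the Hessian updated after every move of B. R is replaced by R + 10^-4 to avoid division by zero. The procedure is repeated to obtain E_B.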

AIK-T4 = test: Ability to prevent HIV-1 induced T4 cell killing and HIV-1 replication.; assay type: functional, cell-based; settings: Homo sapiens

| SMILES | SI [1] | pEC50 (AIK-T4) |
| --- | --- | --- |
| COc1cc(-c2ccc(/N=N/c3ccc4c(S(=O)(=O)O)cc(S(=O)(=O)O)c(N)c4c3O)c(OC)c2)ccc1/N=N/c1ccc2c(S(=O)(=O)O)cc(S(=O)(=O)O)c(N)c2c1O [CHICAGO SKY BLUE SODIUM] | 0.4 | 5.32 |
| O=S(=O)(O)c1cc(/N=N/c2ccc3cccnc3c2O)ccc1/C=C/c1ccc(/N=N/c2ccc3cccnc3c2O)cc1S(=O)(=O)O | 0.45 | 5.19 |
| COc1cc(-c2ccc(/N=N/c3ccc4c(S(=O)(=O)O)ccc(S(=O)(=O)O)c4c3N)c(OC)c2)ccc1/N=N/c1ccc2c(S(=O)(=O)O)ccc(S(=O)(=O)O)c2c1N | 0.5 | 4.86 |
| O=C(O)c1cc(O)cc(O)c1/N=N/c1ccc(/C=C/c2ccc(/N=N/c3c(O)cc(O)cc3C(=O)O)cc2S(=O)(=O)O)c(S(=O)(=O)O)c1 | 0.16 | 5.85 |
| Nc1c(S(=O)(=O)O)cc2cc(S(=O)(=O)O)ccc2c1/N=N/c1ccc(/C=C/c2ccc(/N=N/c3c(N)c(S(=O)(=O)O)cc4cc(S(=O)(=O)O)ccc34)cc2S(=O)(=O)O)c(S(=O)(=O)O)c1 | 0.31 | 5.54 |
| O=S(=O)(O)c1cc(/N=N/c2cc(S(=O)(=O)O)c3cccnc3c2O)ccc1/C=C/c1ccc(/N=N/c2cc(S(=O)(=O)O)c3cccnc3c2O)cc1S(=O)(=O)O | 0 | 5.89 |
| Nc1cc(N)c(/N=N/c2ccc(/C=C/c3ccc(/N=N/c4c(N)cc(N)cc4C(=O)O)cc3S(=O)(=O)O)c(S(=O)(=O)O)c2)c(C(=O)O)c1 | 0.69 | 4.51 |
